Test results: ChEMBL document CHEMBL4814064, “Azetidinimines as a novel series of non-covalent broad-spectrum inhibitors of β-lactamases with submicromolar activities against carbapenemases KPC-2 (class A), NDM-1 (class B) and OXA-48 (class D)” (Eur J Med Chem, 2021)

Experiments:
[1] = Inhibition of NDM-1 (unknown origin); parameters: species or system Bacteria
[2] = Inhibition of NDM-1 (unknown origin) expressed in Escherichia coli BW25113deltabamBdeltatolC mutant using nitrocefin as substrate by colorimetric analysis; parameters: species or system Bacteria
[3] = Inhibition of Escherichia coli NTBC121 NDM-1 by UV absorbance analysis
Bacteria [4] = experiment: Inhibition of NDM-9 (unknown origin) expressed in Escherichia coli BL21(DE3) at 10 uM
Procedure, shortened: (§1)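 Enzymes cloned into pET41b from clinical enterobacterial DNA and expressed in E. coli BL21(DE3) overnight at 22 °C with 0.2 mM IPTG. His-tag affinity then Superdex 75 gel filtration (100 mM phosphate pH 7, 150 mM NaCl); dialysed into 10 mM Tris-HCl pH 7.6, with 50 µM ZnSO4 added for NDM and VIM variants.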

Bacteria [5] = experiment: Inhibition of CMY-2 (unknown origin) expressed in Escherichia coli BL21(DE3) at 10 uM; procedure, shortened: as §1
Bacteria [6] = experiment: Inhibition of VIM-1 (unknown origin) expressed in Escherichia coli BL21(DE3) at 10 uM; procedure, shortened: as §1
Escherichia coli [7] = experiment: Potentiation of imipenem-induced antibacterial activity against Escherichia coli clinical isolate GUE expressing NDM-1 assessed as imipenem MIC at 100 uM incubated for 18 to 24 hrs by broth microdilution method (reference value: 16 ug/ml); format: functional; conditions: time 18-24 hrs
[8] = Inhibition of NDM-1 (unknown origin) expressed in Escherichia coli BL21 (DE3) incubated for 3 mins by spectrophotometric analysis; parameters: species or system Bacteria; conditions: read-out: Ki
Procedure, shortened: (§2)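 NDM-1 (1 nM, His-tagged, expressed in E. coli BL21(DE3) with 1 mM IPTG for 3 h at 37 °C, purified, kept with 50 µM ZnSO4). Run in 100 mM phosphate pH 7 with 50 µM ZnSO4, 3 min enzyme–inhibitor preincubation, then 100 µM imipenem. Initial rates at 297 nm over 600 s, 25 °C. Triplicate seven-point IC50 converted to Ki (Cheng–Prusoff); percent inhibition at 10 µM.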

[9] = target: Class A carbapenemase KPC-2 (Escherichia coli) (UniProt A8DS27); experiment: Inhibition of KPC-2 (unknown origin) expressed in Escherichia coli BL21 (DE3) at 10 uM incubated for 3 mins by spectrophotometric analysis relative to control
Procedure, shortened: (§3)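 Preincubated 3 min with inhibitor in 100 mM phosphate pH 7. Imipenem 100 µM; hydrolysis followed at 297 nm for 600 s at 25 °C. IC50 from seven concentrations in triplicate; Ki by Cheng–Prusoff. Percent inhibition read at 10 µM.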

MRC5 = experiment: Cytotoxicity against human MRC-5 cells assessed as reduction in cell viability measured after 72 hrs by MTS assay; format: cell-based; conditions: MRC5, 72 h
Procedure, shortened: (§4)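 Cells grown at 37 °C in 5% CO2: MRC-5 in DMEM and HCT116 in RPMI 1640, each with 10% FCS and 1% glutamine. Seeded at 2.5 × 10³ cells/well, dosed after 24 h, exposed 72 h, then read at 490 nm after 2 h with reagent. IC50 = concentration halving absorbance versus untreated; triplicate.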

HCT-116 = experiment: Cytotoxicity against human HCT-116 cells assessed as reduction in cell viability measured after 72 hrs by MTS assay; format: cell-based; conditions: HCT-116, 72 h; procedure, shortened: as §4
[10] = Metabolic stability in mouse liver microsomes at 5 uM assessed as intrinsic clearance measured per mg protein by UPLC-MS/MS analysis; format: ADME, Microsome; conditions: read-out: CLH
Procedure, shortened: (§5)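 Test compound at 5 µM with 0.5 mg/mL pooled male mouse liver microsomes in 0.1 M phosphate pH 7.4 at 37 °C. Reaction started with 1 mM NADPH and sampled at 0–45 min in duplicate; a no-NADPH control was run. Quenched with cold acetonitrile; parent measured by UPLC-MS/MS (MRM). t1/2 from log-linear decay; CLint per mg microsomal protein.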

Bacteria [11] = experiment: Inhibition of NDM-7 (unknown origin) expressed in Escherichia coli BL21(DE3) at 10 uM; procedure, shortened: as §1
[12] = Inhibition of OXA-48 (unknown origin) expressed in Escherichia coli BL21 (DE3) incubated for 3 mins by spectrophotometric analysis; parameters: species or system Bacteria; conditions: read-out: Ki
Procedure, shortened: (§6)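 OXA-48 at 5.8 nM (His-tagged, expressed in BL21(DE3), purified in K2SO4 buffers) in 100 mM phosphate pH 7 plus 50 mM NaHCO3. Inhibitor preincubated 3 min; substrate 100 µM imipenem; initial velocities at 297 nm, 600 s, 25 °C. Seven inhibitor concentrations in triplicate give IC50, converted to Ki by Cheng–Prusoff; percent inhibition at 10 µM.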

Bacteria [13] = experiment: Inhibition of VIM-52 (unknown origin) expressed in Escherichia coli BL21(DE3) at 10 uM; procedure, shortened: as §1
Bacteria [14] = experiment: Inhibition of NDM-1 (unknown origin) expressed in Escherichia coli BL21 (DE3) at 10 uM incubated for 3 mins by spectrophotometric analysis relative to control; procedure, shortened: as §2
Bacteria [15] = experiment: Inhibition of CTX-M-15 (unknown origin) expressed in Escherichia coli BL21(DE3) at 10 uM; procedure, shortened: as §1
[16] = target: Class A carbapenemase KPC-2 (Escherichia coli, UniProt A8DS27); experiment: Inhibition of KPC-2 (unknown origin) expressed in Escherichia coli BL21 (DE3) incubated for 3 mins by spectrophotometric analysis; conditions: read-out: Ki; procedure, shortened: as §3
[17] = Metabolic stability in mouse liver microsomes at 5 uM after 45 min absence of NADPH by UPLC-MS/MS analysis; format: ADME, Microsome; conditions: read-out: Stabilty; procedure, shortened: as §5
Escherichia coli [18] = experiment: Potentiation of imipenem-induced antibacterial activity against Escherichia coli clinical isolate GUE expressing NDM-1 assessed as imipenem MIC at 50 uM incubated for 18 to 24 hrs by broth microdilution method (reference value: 16 ug/ml); format: functional; conditions: time 18-24 hrs
Bacteria [19] = experiment: Inhibition of OXA-48 (unknown origin) expressed in Escherichia coli BL21 (DE3) at 10 uM incubated for 3 mins by spectrophotometric analysis relative to control; procedure, shortened: as §6
Bacteria [20] = experiment: Inhibition of NDM-4 (unknown origin) expressed in Escherichia coli BL21(DE3) at 10 uM; procedure, shortened: as §1
Escherichia coli [21] = experiment: Potentiation of imipenem-induced antibacterial activity against Escherichia coli clinical isolate GUE expressing NDM-1 assessed as imipenem MIC at 20 uM incubated for 18 to 24 hrs by broth microdilution method (reference value: 16 ug/ml); format: functional; conditions: time 18-24 hrs
Escherichia coli [22] = experiment: Potentiation of imipenem-induced antibacterial activity against Escherichia coli clinical isolate GUE expressing NDM-1 assessed as fold change in imipenem MIC at 50 uM incubated for 18 to 24 hrs by broth microdilution method; format: functional; conditions: time 18-24 hrs
Escherichia coli [23] = experiment: Potentiation of imipenem-induced antibacterial activity against Escherichia coli clinical isolate GUE expressing NDM-1 assessed as fold change in imipenem MIC at 200 uM incubated for 18 to 24 hrs by broth microdilution method; format: functional; conditions: time 18-24 hrs

Row | Compound | MIC (Escherichia coli [7]) [µg/mL] | Ki [8] [µM] | inhibition [9] [%] | IC50 (MRC5) [µM] | IC50 (HCT-116) [µM] | microsomal CLint at 5 µM [10] [µL/min/mg] | Ki [12] [µM] | inhibition (Bacteria [14]) [%] | Ki [16] [µM] | remaining at 0.75 h, 5 µM [17] [%] | MIC (Escherichia coli [18]) [µg/mL] | inhibition (Bacteria [19]) [%] | MIC (Escherichia coli [21]) [µg/mL] | other results
1 | CN1CCN(NC(=O)CN2C(=O)/C(=C/c3c(Cl)ccc(Cl)c3Cl)SC2=S)CC1 |  |  |  |  |  |  |  |  |  |  |  |  |  | IC50 [1]: 9.44 µM
2 | N[C@H](CN[C@H](CN[C@@H](CC(=O)O)C(=O)O)C(=O)O)C(=O)O |  |  |  |  |  |  |  |  |  |  |  |  |  | IC50 [2]: 4 µM
3 | O=C(O)c1ncsc1NS(=O)(=O)c1cccnc1 |  |  |  |  |  |  |  |  |  |  |  |  |  | IC50 [3]: 2.67 µM
4 | Oc1ccc(N2/C(=N/c3ccc(I)cc3)CC2c2ccc(Cl)cc2Cl)cc1 (racemic) | 4 | 0.07 | > 50 | 19.9 | 32.3 | 13.9 | 0.07 | > 50 | 0.28 | 96 | 4 | > 50 | 8 | inhibition (Bacteria [4]): 100%; inhibition (Bacteria [5]): 86%; inhibition (Bacteria [6]): 100%; inhibition (Bacteria [11]): 100%; inhibition (Bacteria [13]): 0%; inhibition (Bacteria [15]): 83%; inhibition (Bacteria [20]): 100%
5 | Clc1ccc(C2C/C(=N\c3ccc(I)cc3)N2c2ccc(OCc3ccccc3)cc2)c(Cl)c1 (racemic) | 2 | 0.36 | > 50 | > 100 | > 100 | 7.6 |  | > 50 | 3.69 | 100 | 4 | 41 | 16 | fold change (FC) (Escherichia coli [22]): 4
6 | COc1ccc(N2/C(=N/c3ccc(I)cc3)CC2c2ccc(Cl)cc2Cl)cc1 (racemic) | 16 | 0.22 | > 50 | > 100 | > 100 | 2 | 0.91 | > 50 | 1.89 | 83 | 16 | > 50 | 16 | fold change (FC) (Escherichia coli [23]): 2
